The text below walks through data of ChEMBL document CHEMBL4138070, “Synthesis and biological evaluation of (-)-kunstleramide and its derivatives” (Medchemcomm, 2017).

What all share (assay type): functional, cell-based
In one test the test system is MCF7. Kind of test: Antiproliferative activity in human MCF7 cells assessed as reduction in cell number incubated for 48 hrs by SRB assay. The note with it: MCF7, 48 h. The essentials:
(§1)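 Cell lines from ATCC, kept in DMEM with 10% FBS and 1% penicillin–streptomycin at 37 °C under 5% CO2. Seeded from 5×10^4 cells/ml suspension, grown 24 h, then treated with 1, 10, 50 and 100 μM for 48 h. Fixed with cold 10% TCA 1 h at 4 °C, stained with 0.057% SRB, dye dissolved in 10 mM Tris, read at 510 nm. IC50 is 50% cell-number decrease versus untreated control, from regression.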
On the technique in general: Sulforhodamine B stains cellular protein and so reports cell mass.

In the next test the test system is IMR-32. Kind of test: Antiproliferative activity in human IMR32 cells assessed as reduction in cell number incubated for 48 hrs by SRB assay. The note with it: IMR-32, 48 h. The essentials: as §1
The next test has as its system A549. Kind of test: Antiproliferative activity in human A549 cells assessed as reduction in cell number incubated for 48 hrs by SRB assay. Conditions: A549, 48 h. The gist of the method:
as §1

For the next test, the system named is HeLa. Kind of test: Antiproliferative activity in human HeLa cells assessed as reduction in cell number incubated for 48 hrs by SRB assay. The gist of the method: as §1

The term IC50 denotes the concentration at which inhibition is half-maximal. As to `COc1ccc(C[C@@H](O)/C=C/C=C/C(=O)N2CCN(c3ccccn3)CC2)cc1OC`, the IC50 with MCF7 turned out to be 23.6 µM; in the test with IMR-32, 11.1 µM; in the test on A549, 8.13 µM; in the test on HeLa, 23.6 µM.

On to `COc1ccc(C[C@@H](O)/C=C/C=C/C(=O)NCc2cc(OC)c(OC)c(OC)c2)cc1OC`, for which the IC50 was found to be 15.3 µM in the test on MCF7, 13.4 µM in the test on IMR-32, 19.2 µM in the test on A549 and 10.7 µM in the test with HeLa.

As to `COc1ccc(/C=C\c2cc(OC)c(OC)c(OC)c2)cc1O` [COMBRETASTATIN A4], the IC50 with MCF7 worked out at 4.63 µM; with IMR-32, 5.72 µM; in the test with A549, 6.45 µM; with HeLa it was 5.36 µM.

`COc1ccc(C[C@@H](O)/C=C/C=C/C(=O)N2CCN(C)CC2)cc1OC`: the IC50 in the test on MCF7 is 17.1 µM; with IMR-32, 18.9 µM; with A549, 22.2 µM; with HeLa it was 16.5 µM.

For the molecule `COc1ccc(C[C@@H](O)/C=C/C=C/C(=O)NCc2ccc(Cl)cc2)cc1OC`, the IC50 is 18.1 µM in the test with MCF7, 15.7 µM in the test on IMR-32, 16.5 µM in the test with A549 and 13.4 µM in the test on HeLa.

`COc1ccc(C[C@@H](O)/C=C/C=C/C(=O)N2CCCCC2)cc1OC`: the IC50 in the test on MCF7 came out at 39.5 µM; in the test with IMR-32, 11 µM; with A549, 16.4 µM; with HeLa, 14.1 µM.

As for `COc1ccc(C[C@@H](O)/C=C/C=C/C(=O)N2CCN(Cc3ccc4c(c3)OCO4)CC2)cc1OC`, the IC50 amounted to 12.3 µM with MCF7, 8.23 µM in the test with IMR-32, 7.58 µM in the test on A549 and 8.25 µM in the test on HeLa.

As to `CCN1CCN(C(=O)/C=C/C=C/[C@H](O)Cc2ccc(OC)c(OC)c2)CC1`, the IC50 worked out at 11.5 µM in the test on MCF7, 10.8 µM in the test on IMR-32, 15.7 µM in the test with A549 and 11.7 µM with HeLa.

Turning to `COc1ccc(C[C@@H](O)/C=C/C=C/C(=O)N2CCOCC2)cc1OC`, the IC50 in the test on MCF7 was found to be 16.2 µM; in the test with IMR-32, 20.4 µM; in the test on A549, 17.9 µM; in the test with HeLa, 16.4 µM.

For the molecule `COc1ccc(C[C@@H](O)/C=C/C=C/C(=O)NCc2ccccc2)cc1OC`, the IC50 stood at 33.6 µM in the test with MCF7, 16.6 µM in the test with IMR-32, 17.1 µM in the test with A549 and 12.9 µM with HeLa.

Turning to `COc1ccc(C[C@@H](O)/C=C/C=C/C(=O)N2CCSCC2)cc1OC`, the IC50 in the test with MCF7 stood at 20.2 µM; with IMR-32, 16.1 µM; in the test on A549 it was 18 µM; in the test on HeLa it was 20.6 µM.

Regarding `CCNC(=O)/C=C/C=C/[C@H](O)Cc1ccc(OC)c(OC)c1`, the IC50 with MCF7 is 12.9 µM; in the test on IMR-32, 9.43 µM; with A549 it was 13.8 µM; in the test on HeLa, 14.6 µM.

With `COc1ccc(C[C@@H](O)/C=C/C=C/C(=O)N2CCN(C(c3ccccc3)c3ccccc3)CC2)cc1OC`, the IC50 with MCF7 came to 12.5 µM; in the test with IMR-32, 11.9 µM; in the test with A549 it was 10.6 µM; with HeLa, 10.5 µM.

Turning to `COc1ccc(C[C@@H](O)/C=C/C=C/C(=O)N2CCN(c3ccccc3)CC2)cc1OC`, the IC50 was 12 µM in the test on MCF7, 9.43 µM in the test with IMR-32, 14.2 µM in the test with A549 and 9.75 µM in the test with HeLa.

For `COc1ccc(CNC(=O)/C=C/C=C/[C@H](O)Cc2ccc(OC)c(OC)c2)cc1`, the IC50 came out at 26.6 µM in the test with MCF7, 17.4 µM in the test with IMR-32, 16.8 µM in the test on A549 and 9.45 µM in the test with HeLa.

With `COc1ccc(C[C@@H](O)/C=C/C=C/C(=O)N2CCCC2)cc1OC`, the IC50 was 26.2 µM in the test with MCF7, 12 µM in the test with IMR-32, 24.4 µM in the test with A549 and 14.1 µM with HeLa.

As to `O=C(/C=C/C=C/c1ccc2c(c1)OCO2)N1CCCCC1` [PIPERINE], the IC50 came to 13 µM in the test on MCF7, 10.2 µM with IMR-32, 11.9 µM with A549 and 19.2 µM with HeLa.

On to `COc1ccc(C[C@@H](O)/C=C/C=C/C(=O)N2CCN(c3ncccn3)CC2)cc1OC`, for which the IC50 is 14.7 µM with MCF7, 10.8 µM in the test on IMR-32, 9.92 µM in the test with A549 and 12.6 µM in the test with HeLa.
